In the library only some 2.2% were active in any assay of this set; here they are far more common.
AI-2 QS modul: Vibrio harveyi AI-2 quorum sensing modulators, primary screen, JMH597 strain, luminescence/OD600 ratio; Vibrio harveyi JMH597 AI-2 luminescence/OD600 ratio, 9 h; hits give low values; strain lacks LuxN and CqsS sensors; 0 = neutral-control median; activity change, % at 7.5 µM; hit rate 0.4% among 300,000; AID 2094, 2009; in the data active = activity change below about -75%, passing the limit was not always enough; inconclusive = no clear call, values can overlap the other calls;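 also: luminescence divided by OD600 gain over 9 h not by final OD600 alone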
PolyA inh: polyadenylation inhibitors in yeast reporter cells, primary screen, luminescence, S. cerevisiae. S. cerevisiae SKY197-pL101 polyadenylation reporter, beta-gal luminescence; efflux-impaired pdr1/pdr3 knockout yeast; score 100 = 6 SD above DMSO. activity score, % at 12 µM. hit rate 0.02% among 300,000;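 active = lowest replicate activity score at least 50, where 100 means six control SD above control mean; inconclusive = lowest score under 50 but half or more replicates reach 50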;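 also: yeast exposed to compound for 9 h at 30 °C; higher score means more reporter readthrough which indicates perturbed polyadenylation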
Efflux pump mplx: inhibitors of Candida efflux pumps in yeast, primary screen, S. cerevisiae, Nile Red, multiplex; S. cerevisiae Candida pump triplex; inhibition, % at 10 µM; hit rate 0.44% among 330,000; AID 485275, 2010;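 active = plate passing quality check with inhibition over a set limit, or well fluorescence over plate mean plus 4 SD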;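 also: Nile Red retained in pooled yeast measured as flow cytometry median fluorescence; 0% = buffer negative control and 100% = Enniatin B positive control; higher means more Nile Red kept so more efflux inhibition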
T cruzi repl: inhibitors of intracellular T. cruzi growth, primary screen, luminescence, NIH3T3 host cells; hit rate 1.4% among 300,000; inhibition, % (concentration not given with the values); T. cruzi beta-gal in NIH3T3, 90 h;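 active = mean inhibition across valid replicates above about 55%, limit read from the data; inconclusive = mean below that limit but half or more replicates reach it; inactive = mean below it, under half of replicates reach it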;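 also: signal also drops with host cell toxicity which is not excluded here; 0% = plate median of DMSO wells and 100% = zero luminescence signal; higher percent means less beta-gal luminescence so fewer parasites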
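System: mouse NIH/3T3 fibroblasts infected with β-gal-expressing T. cruzi Tulahuen C4 / Input: NIH/3T3 cells, 5,000 per well / Buffer or medium: Low-serum DMEM with 2% FBS / Probe or stimulus: 5000 reporter trypomastigotes per well / Schedule: ≥90 h infection period, 3 h prior cell attachment / Measured by: GalScreen luminescence, 60 min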
HDAC3 inh: HDAC3 deacetylase inhibitors, primary screen, biochemical, fluorescence, cell-free homogeneous; inhibition, % at 8.3 µM; recombinant HDAC3, fluorogenic peptide/trypsin coupled; hit rate 0.15% among 320,000; Histone deacetylase 3 (Homo sapiens), O15379; in the data active = inhibition above about 26%, passing the limit was not always enough; inconclusive = no clear call, values can overlap the other calls
Target sequence (O15379 whole entry, looked up): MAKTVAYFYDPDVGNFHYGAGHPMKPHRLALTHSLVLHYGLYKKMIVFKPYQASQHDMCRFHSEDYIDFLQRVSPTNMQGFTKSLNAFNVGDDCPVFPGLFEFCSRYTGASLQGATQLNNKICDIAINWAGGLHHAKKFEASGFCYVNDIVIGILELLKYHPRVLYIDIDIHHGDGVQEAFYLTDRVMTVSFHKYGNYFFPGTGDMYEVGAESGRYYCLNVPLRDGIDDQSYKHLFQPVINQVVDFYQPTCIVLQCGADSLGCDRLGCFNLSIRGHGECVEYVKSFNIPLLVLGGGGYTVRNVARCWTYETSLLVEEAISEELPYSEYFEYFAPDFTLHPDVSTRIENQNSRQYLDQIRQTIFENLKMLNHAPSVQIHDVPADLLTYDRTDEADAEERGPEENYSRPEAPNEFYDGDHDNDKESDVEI
JMH597 growth rt: Vibrio harveyi growth inhibition, confirmation, counter-screen for AI-2 quorum sensing project, JMH597 strain, OD600 absorbance. shares compounds with AI-2 QS modul. 9 h; lacks LuxN and CqsS sensors. growth inhibition, % at 7.5 µM. hit rate 1% among 750. AID 2726, 2010;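 active = every replicate shows growth inhibition above 50%; inconclusive = at least half, but not all, replicates pass that cutoff; inactive = fewer than half of replicates pass it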
BB721 const-QS lum: luminescence inhibition in constitutive-on V. harveyi, confirmation, counter-screen for LuxS inhibitor project, strain BB721, luminescence readout | shares compounds with AI-2 QS modul | Vibrio harveyi BB721 luminescence, 9 h | inhibition, % at 7.5 µM | hit rate 95% among 750;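 active = inhibition above about 80% in every replicate, not just on average, limit read from the data; inconclusive = at least half of replicates past the limit, but not all; inactive = fewer than half of replicates past the limit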
BB721 growth rt: growth inhibition of V. harveyi BB721, confirmation, cytotoxicity control for AI-2 quorum sensing inhibitors, strain BB721, absorbance OD600. hit rate 3% among 750. growth inhibition, % at 7.5 µM. shares compounds with AI-2 QS modul. Vibrio harveyi BB721 growth, 9 h;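 active = every replicate shows growth inhibition above 50%; inconclusive = at least half but not all replicates above 50% inhibition; inactive = under half of replicates above 50% inhibition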
JMH597 AI-2 mod: Vibrio harveyi AI-2 signaling luminescence modulation – JMH597 strain, confirmation; inhibition, % at 7.5 µM; hit rate 97% among 750; Vibrio harveyi JMH597 AI-2 quorum sensing luminescence, 9 h; luxN and CqsS knockout, AI-2 only; shares compounds with AI-2 QS modul; AID 2736, 2010;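 active = every replicate shows more than 75% inhibition of signal versus neutral control wells; inconclusive = half to three quarters of replicates exceed 75% inhibition; inactive = fewer than half of replicates exceed 75% inhibition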
* = called active by the depositor; ? = inconclusive; . = no result shown.

SMILES	AI-2 QS modul	PolyA inh	Efflux pump mplx	T cruzi repl	HDAC3 inh	JMH597 growth rt	BB721 const-QS lum	BB721 growth rt	JMH597 AI-2 mod
Cc1ccc(OCC(=O)Nc2ccc(N3CCCC3)cc2)cc1C	0	13	0	24	-1	.	.	.	.
COc1ccc(NCc2ccc(OC)c(OC)c2)cc1	16	-1	7.5*	-3	0	.	.	.	.
O=C(O)c1ccc(NC2=C(Cl)C(=O)c3ccccc3C2=O)cc1	?	-13	0	55*	3	.	.	.	.
CCc1nnc(NC(=O)CSc2ccc(-c3ccccc3OC)nn2)s1	-87*	16	0	5	-4	-8	98*	-7	99*
CCn1cc([N+](=O)[O-])c(C(=O)N2N=C(c3ccc(Cl)c(Cl)c3)CC2c2ccccc2O)n1 (configuration not stated)	50	1	0	37	-3	.	.	.	.
Cc1cc(=O)[nH]c2ccccc12	13	9	0	1	0	.	.	.	.
COC(=O)/C=C/C(=O)Nc1ccc(O)c(Cl)c1	-93*	7	0	-62	-3	22	96*	42	95*
COc1ccc(NCc2cc(=O)oc3cc(NC(C)=O)ccc23)cc1	-81*	3	-3	0	-83	8	88*	8	93*
O=C(CN1C(=O)c2ccccc2S1(=O)=O)Nc1ccc(S(=O)(=O)N2CCCCC2)cc1	-85*	13	0	-9	5	42	96*	39	98*
Cc1ccc(C)c(NC(=O)NNC(=O)c2cc3occc3[nH]2)c1	1	8	-1	3	4	.	.	.	.
CC(Sc1nnc(CC(=O)Nc2ccccc2F)n1C)C(=O)Nc1nccs1 (configuration not stated)	20	-2	0	7	-6	.	.	.	.
O=C(CNc1ccc(Br)cc1)c1ccc(O)cc1	-82*	1	0	-20	-12	-13	90*	-42	93*
O=C(Nc1cc(Br)ccc1O)c1cc(-c2ccc3c(c2)OCO3)on1	22	-2	0	1	-2	.	.	.	.
O=c1n(-c2ccccc2)c(=O)n2n1CC(O)C2	17	-13	0	-15	2	.	.	.	.
Cc1cccc2nc(CSc3nc4ccccc4[nH]3)cn12	?	-2	0	1	-3	-14	96*	-42	97*
Fc1c(F)c(F)c(N=Cc2ccc3ncccc3c2)c(F)c1F	6	6	0	-16	-1	.	.	.	.
CCNc1nc(OC)nc(N2CCC(Cc3ccccc3)CC2)n1	17	-7	0	10	2	.	.	.	.
CCn1c2ccccc2c2cc(CN3CCN(S(C)(=O)=O)CC3)ccc21	43	-7	0	29	4	.	.	.	.
COc1ccc(CN2CCNC(=O)C2CC(=O)NCCN2CCCCC2=O)c(F)c1 (configuration not stated)	19	-4	5	-13	-3	.	.	.	.
c1ccc(NCCCNc2ccccc2)cc1	-81*	-22	0	15	-3	0	93*	4	93*
COc1ccc(OC)c(-c2nnc(SCC(=O)N3CCCC3)o2)c1	26	-3	0	4	2	.	.	.	.
FC(F)(F)c1ccc(-c2noc(CN3CCCN(C4CCCCC4)CC3)n2)cc1	19	-9	0	37	5	.	.	.	.
O=C(CSc1nc(-c2ccccc2)cc(=O)[nH]1)Nc1ccc(F)c(F)c1	-6	-2	0	-10	-5	.	.	.	.
Clc1cccc(CSc2ccc(-c3cccnc3)nn2)c1	-91*	-14	0	0	5	5	97*	14	98*
O=C(COC(=O)c1ccc(Br)o1)Nc1nc2ccccc2s1	?	-3	0	6	-3	16	93*	24	95*
SMILES	AI-2 QS modul	PolyA inh	Efflux pump mplx	T cruzi repl	HDAC3 inh	JMH597 growth rt	BB721 const-QS lum	BB721 growth rt	JMH597 AI-2 mod
O=C(NCc1nc(-c2ccccc2)no1)c1ccc(Br)o1	-95*	26	0	0	-2	-24	98*	-28	99*
Cc1cccc(CSc2nnc(-c3ccco3)o2)c1	-91*	-50	0	6	-3	-3	97*	-10	98*
OCCN(CCO)c1ncnc2c1sc1nc(N3CCOCC3)c3c(c12)CCCC3	7	15	0	37	1	.	.	.	.
Cc1ccc(O)c(NC(=O)CSc2ccc(Cl)cc2)c1	-87*	7	0	-5	-3	12	93*	5	95*
Cc1ccsc1/C=N/NC(=O)CNC(=O)c1ccccc1	?	-7	0	-12	2	-9	93*	-1	95*
Cc1occc1C(=O)NCCCc1ccccc1	-78*	13	0	2	7	19	87*	11	91*
O=[N+]([O-])c1ccc(/C=N/Nc2nc(N3CCCCCC3)nc(N3CCCCCC3)n2)o1	14	-35	0	76*	7	.	.	.	.
CCOC(=O)Cc1cc(-c2ccc(O)cc2)nc2ccc3ccccc3c12	26	-26	0	33	-1	.	.	.	.
COc1ccc(CCC(=O)Nc2nc(-c3ccncc3)cs2)cc1	63	4	0	36	-4	.	.	.	.
O=C(NCc1ccc2c(c1)CCO2)Nc1ccccc1	-83*	-3	0	-13	-11	-7	96*	0	96*
CC(=O)c1ccc(NC(=O)CCc2ccc(C)o2)cc1	-88*	5	0	3	-6	-2	95*	-16	96*
Cc1cc(C(=O)OCC(=O)Nc2ccc(S(=O)(=O)N3CCOCC3)cc2)c(C)o1	-91*	-16	0	2	0	-5	98*	24	98*
COc1ccccc1-n1nnnc1SCC(=O)N(C)C1CCS(=O)(=O)C1 (configuration not stated)	.	.	0	.	-5	.	.	.	.
Cc1cc(C)nc(NC(=NCCc2c[nH]c3ccccc23)NC(=O)Nc2ccccc2)n1	33	4	0	49	5	.	.	.	.
CS(=O)(=O)N1CCC(Oc2ccccc2C(=O)NCCCc2cccnc2)CC1	2	-3	0	11	-5	.	.	.	.

Compound activity deposited in PubChem BioAssay by several laboratories.
